Most compounds without a hit are left out; they make up all but 3.8% or so of the library.
CHO parental Ca: signal in parental CHO cells, OX1R antagonist counter-screen. AID 463079. inhibition, % at 5.6 µM. parental CHO-K1, ATP-induced calcium, Fluo-8 fluorescence. 330,000 compounds, 0.63% hits;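 active = inhibition above that plate's mean sample inhibition plus 3 SD, cut at about 26% in these data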;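 note: 0% = ATP-challenged DMSO wells and 100% = DMSO wells without ATP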
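Test system: parental CHO cells; detection: calcium-sensitive Fluo-8 fluorescence; evaluation: percent inhibition of calcium signal; also added: ATP as calcium-mobilizing challenge; repeats: one well per compound; control set: ATP-challenged DMSO wells low, unchallenged DMSO wells high; compound: single nominal dose of 5.6 µM per compound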
OX1R antag-1: blocks the human orexin 1 receptor; O43613; OX1R-expressing cells, FRET antagonist read-out; inhibition, % at 6.6 µM; 330,000 compounds, 1.8% hits; AID 485270; in the data active = inhibition mostly above about 38%, no sharp cut-off; inactive = mostly below about 40%;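 note: 0% = agonist challenge alone and 100% = reference antagonist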
Target sequence (O43613 whole entry, looked up): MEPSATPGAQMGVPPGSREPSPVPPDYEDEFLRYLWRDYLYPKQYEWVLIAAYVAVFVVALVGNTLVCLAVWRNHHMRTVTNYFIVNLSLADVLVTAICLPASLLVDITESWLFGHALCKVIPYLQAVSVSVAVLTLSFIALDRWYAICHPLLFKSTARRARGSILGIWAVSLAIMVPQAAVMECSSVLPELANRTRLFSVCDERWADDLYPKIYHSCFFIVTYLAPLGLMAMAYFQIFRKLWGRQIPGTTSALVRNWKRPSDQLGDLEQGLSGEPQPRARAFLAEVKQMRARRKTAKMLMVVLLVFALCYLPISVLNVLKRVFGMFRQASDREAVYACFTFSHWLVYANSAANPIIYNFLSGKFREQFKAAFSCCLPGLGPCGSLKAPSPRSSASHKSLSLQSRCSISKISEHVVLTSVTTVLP
GPR7 antagonist: human neuropeptides B/W receptor 1 antagonism; P48145; GPR7-expressing cells, fluorescence antagonist assay; inhibition, % at 4.4 µM; 290,000 compounds, 1.1% hits; AID 1861; in the data active = inhibition above about 16%, passing the limit was not always enough;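 note: cells stimulated with the agonist NPW; 0% = agonist with vehicle and 100% = vehicle without agonist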
Target sequence (P48145 whole entry, looked up): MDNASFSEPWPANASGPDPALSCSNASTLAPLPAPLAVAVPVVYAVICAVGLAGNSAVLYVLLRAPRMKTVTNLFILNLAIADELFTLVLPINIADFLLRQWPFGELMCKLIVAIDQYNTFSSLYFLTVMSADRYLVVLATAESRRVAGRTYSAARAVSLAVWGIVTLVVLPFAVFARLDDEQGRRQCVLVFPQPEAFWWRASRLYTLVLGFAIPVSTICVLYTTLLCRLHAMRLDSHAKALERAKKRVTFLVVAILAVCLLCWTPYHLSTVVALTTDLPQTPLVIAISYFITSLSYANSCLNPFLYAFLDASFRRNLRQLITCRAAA
MPTP inh: permeability transition pore inhibition | isolated mouse mitochondria, Ca2+ swelling absorbance, 30 min | 360,000 compounds, 1.4% hits | AID 602449 | inhibition, % at 10 µM;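 active = inhibition of 50% or more, scaled per plate between neutral and stimulator controls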;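 note: 0% = DMSO wells given calcium and 100% = 1 mM EGTA wells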
OX1R antag-2: blocks the human orexin 1 receptor; O43613; CHO/OX1R cells, Fluo-8 calcium fluorescence, orexin A; AID 434989; 330,000 compounds, 0.43% hits; inhibition, % at 5 µM;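 active = inhibition above its plate's threshold, mean inhibition of all tested compounds on the plate plus 3 SD, cut at about 37% in these data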;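 note: 0% = orexin A challenge wells and 100% = SB-334867-A antagonist wells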
The depositor's hits bear a star; . = not tested or not shown.

SMILES | CHO parental Ca | OX1R antag-1 | GPR7 antagonist | MPTP inh | OX1R antag-2
O=C(CSCc1ccc(Br)cc1)Nc1ccc(S(=O)(=O)N2CCOCC2)cc1 | -0.7 | 5.9 | 12.7 | -0.8 | 4.1
CC(=O)c1cccc(NC(=O)CN(C)S(=O)(=O)c2cccc3nsnc23)c1 | -19.7 | 44.2* | 1.5 | 1.3 | -67.2
O=C(NC1CCCCC1)C(c1ccccn1)N(C(=O)c1csnn1)C1CCCCC1 (stereo not given) | -15.4 | -7.6 | 1.1 | -0.9 | -30.0
C=CCNC(=O)/C(=C\c1ccc(Br)cc1)NC(=O)c1ccccc1OC | -12.9 | 7.0 | -3.4 | 0.2 | -18.0
O=C(Nc1ccccc1C(=O)OCC(=O)c1c[nH]c2ccccc12)c1ccco1 | -0.8 | 49.6* | 0.3 | -17.7 | 11.6
CCc1cc2cccc(C)c2nc1SCC(=O)c1ccc(NC(C)=O)cc1 | -13.6 | 52.6* | 3.4 | 2.0 | 33.6
O=C(COc1ccc(F)cc1F)N1CCCCCCC1 | -11.3 | 9.0 | 4.9 | 0.7 | -18.8
O=C(CNC(=O)c1cccs1)c1ccc([N+](=O)[O-])cc1 | -7.6 | 59.2* | -7.5 | 2.4 | 0.2
Cc1cc([N+](=O)[O-])cc2ncccc12 | 5.8 | 69.0* | -4.2 | -3.0 | -0.5
COc1ccc(NC(=O)c2cc3c(=O)n(C)c4ccccc4c3s2)cc1OC | -7.7 | 54.2* | -8.9 | 2.7 | -11.9
CC(c1ccco1)N(C(=O)c1ccccc1NS(=O)(=O)c1cc([N+](=O)[O-])ccc1Cl)c1ccccn1 (stereo not given) | -15.5 | 71.7* | -4.6 | 0.6 | -14.8
Cc1ccc(C(C(=O)NC2CCCCC2)N2CCC3(CC2)OCCO3)cc1 (stereo not given) | -2.9 | 10.7 | 12.0 | -0.5 | -21.4
O=C1c2cccc3c([N+](=O)[O-])ccc(c23)C(=O)N1c1ccccn1 | 17.4 | 67.9* | 22.6 | -0.3 | 19.7
CCOC(=O)c1c(NC(=O)CSc2nnc(-c3c[nH]c4ccccc34)n2CCOC)sc2c1CCCCC2 | -8.8 | 44.6* | -17.4 | -0.9 | 12.5
CCCSc1nnc2nc3c(nn12)c1ccccc1n3C | 1.1 | 66.0* | -1.6 | 0.1 | 1.8
Cc1nc(SCc2ccc(Cl)c(Cl)c2)n[nH]1 | . | . | -15.1 | -0.3 | .
Cc1cc(NC(=O)CSCC(=O)Nc2ccc(Cl)c(C(F)(F)F)c2)no1 | -21.0 | 25.2 | . | -0.4 | -21.1
O=C(CN1C(=O)c2cccc3cccc1c23)NC1CCCC1 | 4.7 | 31.8 | -14.9 | -0.3 | -17.4
CC(=O)Nc1ccc(Nc2nc(C)c([N+](=O)[O-])c(Nc3ccccc3)n2)cc1 | -12.7 | 32.1 | -4.9 | 3.9 | -16.6
O=C1c2cc(CO)cc(O)c2C(=O)c2c(O[C@@H]3OC(CO)[C@@H](O)[C@@H](O)[C@@H]3O)cccc21 (stereo not given in full) | -6.1 | 73.1* | . | -0.9 | -9.7
CCN(C[C@H]1N[C@@](C)(C(=O)OC)[C@H]2C(=O)N(Cc3ccccc3)C(=O)[C@@H]12)S(=O)(=O)c1ccc(OC)cc1 | -21.8 | -4.5 | . | -1.1 | -17.3
Cc1cccc(N=C2NC(=O)/C(=C/c3cccs3)S2)c1 | -27.0 | 41.1 | 5.5 | -3.3 | -23.0
O=C(COc1ccc(-n2cnnn2)cc1)Nc1ccc(F)c(F)c1 | 10.0 | 5.6 | . | 0.8 | 5.7
C=CCN1C(=O)c2ccc(C(=O)NCCc3ccc(OC)c(OC)c3)cc2C1=O | -9.9 | 29.4 | -1.4 | -0.3 | -9.4
O=C(NCc1ccco1)c1cccn2c(=O)c3sccc3nc12 | -21.3 | 42.2* | -3.2 | 4.7 | -29.5
SMILES | CHO parental Ca | OX1R antag-1 | GPR7 antagonist | MPTP inh | OX1R antag-2
CCOc1ccc(-c2nnn(CC#N)n2)cc1OC | -5.5 | 9.1 | -6.4 | 1.3 | -5.1
COC(=O)c1cn(NC(=O)Cc2ccc(OC)c(OC)c2)c(=O)c2ccccc12 | -13.3 | 47.8* | -2.3 | -0.4 | -8.1
CC(=O)N1CCC(N(CCCOC(C)C)S(=O)(=O)c2ccc([N+](=O)[O-])cc2)CC1 | -7.6 | 45.7* | -6.8 | -0.4 | -36.3
CC(=O)Nc1cccc(-n2nnc(SCC(=O)N(C)c3ccccc3)n2)c1 | -17.5 | -2.6 | -15.6 | 2.2 | -19.4
CCn1c2ccccc2c2cc(NC(=O)COc3ccccc3)ccc21 | -34.7 | 64.8* | -12.3 | 2.0 | -19.8
Cc1nn(-c2ccccc2)c(N)c1N=O | -6.3 | 61.0* | -1.8 | 0.8 | -7.6
Cc1cc(C)nc(Nc2n[nH]c(-c3ccccc3Cl)n2)n1 | -12.1 | 12.2 | -8.7 | 0.4 | -7.1
CC(C)(C)C(=O)/C(=C\c1ccc([N+](=O)[O-])cc1)n1cncn1 | 23.0 | 100.8* | 16.6 | . | 14.1
O=C(CCN1CCCCC1=O)NC1CCCN(Cc2ccc(Cl)cc2)C1 (stereo not given) | -6.2 | 9.8 | -15.3 | 2.7 | -3.1
COc1ccc(NC(=S)N(CCCN2CCCC2)Cc2cccn2Cc2ccc(Cl)cc2)cc1Cl | 5.4 | 10.6 | 19.5* | 2.8 | -3.7
COc1ccccc1C(CCN(Cc1ccccc1)C(C)=O)c1ccco1 (stereo not given) | -18.9 | 10.8 | -0.1 | 6.6 | -38.5
COC(=O)c1cn(NC(=O)Cc2c(F)cccc2Cl)c(=O)c2ccccc12 | -5.9 | 35.1 | -4.2 | 0.9 | -24.6
CCCc1c(-c2ccccc2Br)ncn1Cc1ccccc1OC | . | . | . | 1.8 | .
Cc1noc(C)c1COc1ccccc1C(=O)N(C)Cc1ccc(C(C)(C)C)cc1 | 27.1 | 12.4 | . | 6.0 | 47.6*
Cn1c(=O)c2cc(NCc3ccccc3)nnc2n(C)c1=O | -9.2 | 48.0* | -1.9 | -2.8 | -17.1
O=C(O)c1[nH]c2ccc(Cl)cc2c1CC(=O)N1CCN(c2ccccc2)CC1 | 43.7* | 19.4 | -8.7 | 0.2 | 11.6
COC(=O)C[C@H](NC(=O)Cn1cnc2c(SC)nc(N)nc21)C(=O)OC | -3.1 | -3.5 | . | 0.4 | 5.3
COCCNc1nc(NCc2ccccc2F)c2sccc2n1 | . | . | . | 0.4 | .
CCOC(=O)C1CCN(C(=O)COC(=O)c2c(C)c(CC)nc3ccccc23)CC1 | -27.9 | -4.6 | . | -0.3 | -24.5
CCCCOc1ccc(S(=O)(=O)N2CCCCC2)cc1 | 41.7* | 3.8 | 12.1 | 0.4 | -21.2
C/C(=N\NC(=S)NC1CCCCC1)c1ccc(OC(F)F)cc1OC(F)F | 40.8* | 37.2 | -9.1 | 32.6 | 28.0
O=C(COC(=O)c1ccc([N+](=O)[O-])o1)Nc1ccc(Br)cc1F | -0.1 | 28.1* | . | 0.3 | -7.1
CC(C)(C)NC(=O)CN1C(=O)NC(c2ccccc2)(c2ccccc2)C1=O | -13.4 | 23.3 | -10.6 | 2.6 | -26.6
O=C(NCC1CCCO1)c1cc2c(=O)[nH]c3ccccc3c2s1 (stereo not given) | -8.2 | 24.2 | -6.8 | -1.5 | -7.3
Cc1ccc(C2=C(O)c3ccccc3C(=O)C2=O)cc1 | -6.3 | 40.8* | -25.4 | 0.5 | -11.8
SMILES | CHO parental Ca | OX1R antag-1 | GPR7 antagonist | MPTP inh | OX1R antag-2
Cc1ccc(CCNC(=O)c2cccc(NC3=NC4CS(=O)(=O)CC4S3)c2)cc1 (stereo not given) | -3.9 | 4.4 | -11.5 | 0.5 | -16.8
COc1ccc(/C=C/C(=O)Oc2cccc(/C=N/NC(=O)c3cccc(F)c3)c2)cc1 | -3.0 | 12.3 | 18.5* | -0.5 | 4.8
CN(C)c1cccc(C(=O)N2CCCC(CCC(=O)NCc3ccccc3F)C2)c1 (stereo not given) | -38.9 | 7.5 | 7.8 | -0.5 | -34.5
OCC[C@H]1C[C@@H](O)[C@H](O)[C@]2(OCCc3ccccc32)O1 | -3.8 | 23.0 | . | -0.4 | -13.4
O=C(c1ccc2[nH]c(=O)c(=O)[nH]c2c1)N1CCN(Cc2ccccc2)CC1 | -7.1 | 2.3 | -12.6 | -2.7 | 2.7
COc1ccc(NC(=O)Cn2c3ccccc3c3nc4n(c(=O)c32)CCS4)cc1 | -5.2 | 73.8* | 5.0 | 0.5 | 4.1
O=C(O)c1ccccc1NS(=O)(=O)c1ccc(N/N=C/c2ccc(O)c(O)c2)c([N+](=O)[O-])c1 | . | . | . | 6.5 | .
